Data: ChEMBL document CHEMBL1145889, “Potent and selective inhibitors of platelet-derived growth factor receptor phosphorylation. 3. Replacement of quinazoline moiety and improvement of metabolic polymorphism of 4-[4-(N-substituted (thio)carbamoyl)-1-piperazinyl]-6,7-dimethoxyquinazoline derivatives” (J Med Chem, 2003)

Key:
Assay type in all cases: ADME, organism-based
[1] = Pharmacokinetic parameter (AUC) was determined after administering 1 mg/kg of compound intravenously in rat no.3 belonging to phenotype EM (extensive metabolizer); design: dose 1 mg/kg, route intravenous; conditions: in vivo, iv
In short: (§1)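 Male Sprague–Dawley rats (nos. 1–4) were dosed intravenously at 1 mg/kg. Plasma drug concentration was measured by HPLC. Parameters were derived by model-independent analysis. Rats were classed as extensive or poor metabolizers from their plasma profiles.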

[2] = Plasma clearance was determined after administering 1 mg/kg of compound intravenously in rat no.1 belonging to phenotype EM (extensive metabolizer); design: dose 1 mg/kg, route intravenous; conditions: iv; in short: as §1
[3] = Plasma clearance was determined after administering 1 mg/kg of compound intravenously in rat no.2 belonging to phenotype EM (extensive metabolizer); design: dose 1 mg/kg, route intravenous; conditions: iv; in short: as §1
[4] = Plasma clearance was determined after administering 1 mg/kg of compound intravenously in rat no.3 belonging to phenotype EM (extensive metabolizer); design: dose 1 mg/kg, route intravenous; conditions: iv; in short: as §1
[5] = Plasma clearance was determined after administering 1 mg/kg of compound intravenously in rat no.4 belonging to phenotype PM (poor metabolizer); design: dose 1 mg/kg, route intravenous; conditions: iv; in short: as §1
[6] = Mean residence time after oral administration of 30 mg/kg of compound in rat no.5 belonging to phenotype PM (poor metabolizer); design: dose 30 mg/kg, route oral; conditions: in vivo
In short: (§2)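 Male Sprague–Dawley rats (nos. 5–7) were given 30 mg/kg orally. Plasma concentration was determined by HPLC. Tmax, T1/2, MRT, Cmax and AUC came from model-independent analysis. Extensive and poor metabolizers were assigned from the concentration–time profiles.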

[7] = Mean residence time after oral administration of 30 mg/kg of compound in rat no.6 belonging to phenotype EM (extensive metabolizer); design: dose 30 mg/kg, route oral; conditions: in vivo; in short: as §2
[8] = Mean residence time after oral administration of 30 mg/kg of compound in rat no.7 belonging to phenotype PM (poor metabolizer); design: dose 30 mg/kg, route oral; conditions: in vivo; in short: as §2
[9] = Mean residence time of intravenously administered compound (1 mg/kg) in rat no.1 belonging to phenotype EM (extensive metabolizer); conditions: in vivo, iv; in short: as §1
[10] = Mean residence time of intravenously administered compound (1 mg/kg) in rat no.2 belonging to phenotype EM (extensive metabolizer); conditions: in vivo, iv; in short: as §1
[11] = Mean residence time of intravenously administered compound (1 mg/kg) in rat no.3 belonging to phenotype EM (extensive metabolizer); conditions: in vivo, iv; in short: as §1
[12] = Mean residence time of intravenously administered compound (1 mg/kg) in rat no.4 belonging to phenotype PM (poor metabolizer); conditions: in vivo, iv; in short: as §1
[13] = Volume of distribution at steady state was determined after administering 1 mg/kg of compound intravenously in rat no.1 belonging to phenotype EM (extensive metabolizer); design: dose 1 mg/kg, route intravenous; conditions: in vivo, iv, read-out: Vdss; in short: as §1
[14] = Volume of distribution at steady state was determined after administering 1 mg/kg of compound intravenously in rat no.2 belonging to phenotype EM (extensive metabolizer); design: dose 1 mg/kg, route intravenous; conditions: in vivo, iv, read-out: Vdss; in short: as §1
[15] = Volume of distribution at steady state was determined after administering 1 mg/kg of compound intravenously in rat no.3 belonging to phenotype EM (extensive metabolizer); design: dose 1 mg/kg, route intravenous; conditions: in vivo, iv, read-out: Vdss; in short: as §1
[16] = Volume of distribution at steady state was determined after administering 1 mg/kg of compound intravenously in rat no.4 belonging to phenotype PM (poor metabolizer); design: dose 1 mg/kg, route intravenous; conditions: in vivo, iv, read-out: Vdss; in short: as §1
[17] = Half-life period of intravenously administered compound (1 mg/kg) in rat no.1 belonging to phenotype EM (extensive metabolizer); conditions: in vivo, iv, read-out: T1/2 beta (converted); in short: as §1
[18] = Maximum plasma concentration was determined after administering 30 mg/kg of compound orally in rat no.5 belonging to phenotype PM (poor metabolizer); design: dose 30 mg/kg, route oral; conditions: po; in short: as §2
[19] = Maximum plasma concentration was determined after administering 30 mg/kg of compound orally in rat no.6 belonging to phenotype EM (extensive metabolizer); design: dose 30 mg/kg, route oral; conditions: po; in short: as §2
[20] = Half-life period of orally administered compound (30 mg/kg) in rat no.5 belonging to phenotype PM (poor metabolizer); conditions: in vivo, po; in short: as §2
[21] = Half-life period of orally administered compound (30 mg/kg) in rat no.6 belonging to phenotype EM (extensive metabolizer); conditions: in vivo, po; in short: as §2
[22] = Half-life period of orally administered compound (30 mg/kg) in rat no.7 belonging to phenotype PM (poor metabolizer); conditions: in vivo, po; in short: as §2
[23] = Maximum plasma concentration was determined after administering 30 mg/kg of compound orally n rat no.7 belonging to phenotype PM (poor metabolizer); design: dose 30 mg/kg, route oral; conditions: po; in short: as §2
[24] = Pharmacokinetic parameter (AUC) was determined after administering 1 mg/kg of compound intravenously in rat no.1 belonging to phenotype EM (extensive metabolizer); design: dose 1 mg/kg, route intravenous; conditions: in vivo, iv; in short: as §1
[25] = Pharmacokinetic parameter (AUC) was determined after administering 1 mg/kg of compound intravenously in rat no.4 belonging to phenotype PM (poor metabolizer); design: dose 1 mg/kg, route intravenous; conditions: in vivo, iv; in short: as §1
[26] = Pharmacokinetic parameter (AUC) was determined after administering 30 mg/kg of compound orally in rat no.6 belonging to phenotype EM (extensive metabolizer); design: dose 30 mg/kg, route oral; conditions: in vivo, po; in short: as §2
[27] = Pharmacokinetic parameter (AUC) was determined after administering 30 mg/kg of compound orally in rat no.7 belonging to phenotype PM (poor metabolizer); design: dose 30 mg/kg, route oral; conditions: in vivo, po; in short: as §2
[28] = Half-life period of intravenously administered compound (1 mg/kg) in rat no.2 belonging to phenotype EM (extensive metabolizer); conditions: in vivo, iv, read-out: T1/2 beta (converted); in short: as §1
[29] = Half-life period of intravenously administered compound (1 mg/kg) in rat no.3 belonging to phenotype EM (extensive metabolizer); conditions: in vivo, iv, read-out: T1/2 beta (converted); in short: as §1
[30] = Half-life period of intravenously administered compound (1 mg/kg) in rat no.4 belonging to phenotype PM (poor metabolizer); conditions: in vivo, iv, read-out: T1/2 beta (converted); in short: as §1
[31] = Maximum time of retention of orally administered compound (30 mg/kg) in rat no.5 belonging to phenotype PM (poor metabolizer); conditions: in vivo, po; in short: as §2
[32] = Maximum time of retention of orally administered compound (30 mg/kg) in rat no.6 belonging to phenotype EM (extensive metabolizer); conditions: in vivo, po; in short: as §2
[33] = Maximum time of retention of orally administered compound (30 mg/kg) in rat no.7 belonging to phenotype PM (poor metabolizer); conditions: in vivo, po; in short: as §2
[34] = Pharmacokinetic parameter (AUC) was determined after administering 30 mg/kg of compound orally in rat no.5 belonging to phenotype PM (poor metabolizer); design: dose 30 mg/kg, route oral; conditions: in vivo, po; in short: as §2

- AUC [1]: 2420 ng·h/mL
- clearance [2]: 5.82 mL/min/kg
- clearance [3]: 6.73 mL/min/kg
- clearance [4]: 6.88 mL/min/kg
- clearance [5]: 0.707 mL/min/kg
- MRT [6]: 8.56 h
- MRT [7]: 3.92 h
- MRT [8]: 6.36 h
- MRT [9]: 0.65 h
- MRT [10]: 0.39 h
- MRT [11]: 0.35 h
- MRT [12]: 4.2 h
- Vd [13]: 0.22 L/kg
- Vd [14]: 0.16 L/kg
- Vd [15]: 0.15 L/kg
- Vd [16]: 0.18 L/kg
- half-life [17]: 0.97 h
- Cmax [18]: 50700 ng/mL
- Cmax [19]: 5220 ng/mL
- half-life [20]: 5.25 h
- half-life [21]: 2.54 h
- half-life [22]: 3.4 h
- Cmax [23]: 35200 ng/mL
- AUC [24]: 2870 ng·h/mL
- AUC [25]: 23600 ng·h/mL
- AUC [26]: 26300 ng·h/mL
- AUC [27]: 455000 ng·h/mL
- half-life [28]: 0.45 h
- half-life [29]: 0.39 h
- half-life [30]: 3.1 h
- Tmax [31]: 8 h
- Tmax [32]: 2 h
- Tmax [33]: 2 h
- AUC [34]: 815000 ng·h/mL
Structure (SMILES): COc1cc2ncnc(N3CCN(C(=O)Nc4ccc(C#N)cc4)CC3)c2cc1OC
